Key:
[1] = system: Ileum; assay: Relaxant activity in potassium depolarized guinea pig ileum longitudinal smooth muscle assessed as inhibition of calcium-induced contraction; type: functional, tissue-based; conditions: Cavia porcellus
Summary of the method: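 K⁺-depolarized (80 mM) guinea pig ileum longitudinal smooth muscle is used. Calcium-induced contraction is measured with cumulative compound addition.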

[2] = Negative chronotropic activity in guinea pig right atrium assessed as decrease in atrial rate at 5x10'-5 M relative to control; type: functional, Cavia porcellus, Cardiac atrium; design: scale not given: the % may be the effect or the level left
[3] = system: Aorta; assay: Relaxant activity in potassium depolarized guinea pig aortic strips assessed as inhibition of calcium-induced contraction at 10^-4 M relative to control; type: functional, Cavia porcellus; design: scale not given: the % may be the effect or the level left
Summary of the method: (§1)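 Guinea pig aortic strips and ileum longitudinal smooth muscle are depolarized with 80 mM K⁺. The read-out is percent inhibition of calcium-induced contraction. Aorta is tested at 10⁻⁴ M and ileum at 10⁻⁵ M.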

[4] = Negative inotropic activity in guinea pig left atrium assessed as decrease in developed tension at 10^-6 M relative to control; type: functional, Cavia porcellus, Cardiac atrium; design: scale not given: the % may be the effect or the level left
[5] = Negative chronotropic activity in guinea pig right atrium assessed as decrease in atrial rate; type: functional, tissue-based; conditions: Cavia porcellus, Cardiac atrium
Summary of the method: (§2)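 Isolated guinea pig atria are used, with left atria driven at 1 Hz. Compounds are added cumulatively. EC50 is derived from log concentration−response curves by Litchfield–Wilcoxon probit analysis, n = 6−7. EC50 is not calculated when the maximal effect is below 50%.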

[6] = system: Ileum; assay: Relaxant activity in potassium depolarized guinea pig ileum longitudinal smooth muscle assessed as inhibition of calcium-induced contraction at 10^-4 M relative to control; type: functional, Cavia porcellus; design: scale not given: the % may be the effect or the level left
[7] = system: Aorta; assay: Relaxant activity in potassium depolarized guinea pig aortic strips assessed as inhibition of calcium-induced contraction at 5x10'-5 M relative to control; type: functional, Cavia porcellus; design: scale not given: the % may be the effect or the level left
[8] = system: HEK293; assay: Displacement of [3H]-PN200-110 from voltage-gated calcium channel subunit alpha Cav1.2a (unknown origin) expressed in HEK293 cells at 100 uM after 90 mins by liquid scintillation counting analysis relative to control; type: cell-based; conditions: Homo sapiens
[9] = species: Cavia porcellus; assay: Displacement of [3H]-PN200-110 from L-type calcium channel in Hartley guinea pig ventricular membrane […] after 90 mins relative to control
[10] = species: Cavia porcellus; assay: Displacement of [3H]-PN200-110 from L-type calcium channel in Hartley guinea pig atrial membrane at 100 uM after 90 mins relative to control; type: cell membranes; conditions: Cardiac atrium
[11] = Displacement of [3H]-PN200-110 from L-type calcium channel dihydropyridine binding site in Wistar rat cortex homogenate after 60 mins by liquid scintillation spectometric analysis; type: tissue-based
Summary of the method: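 Competition binding on rat cortex homogenate with (+)-[5-methyl-3H]PN200-110. Compounds are dissolved in DMSO as 10⁻² M stocks and diluted in buffer. Six displacer concentrations are tested, each in triplicate. IC50 is obtained by −log probit analysis and Ki by the Prusoff method. Values are mean ± SEM of 3−5 separate experiments done in triplicate.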

[12] = Displacement of [3H]-PN200-110 from L-type calcium channel in Hartley guinea pig atrial membrane after 90 mins; type: cell membranes, Cavia porcellus, Cardiac atrium
Summary of the method: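 Guinea pig atrial membranes are labelled at the 1,4-DHP site with (+)-[5-methyl-3H]PN200-110 at 0.5 nM. Competitor is added over 0.001−100 μM from 10⁻² M DMSO stocks diluted in buffer. Results are given as IC50 and Ki, mean ± SEM. Student's t-test is applied with P<0.001.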

[13] = species: Rattus norvegicus; assay: Displacement of [3H]-PN200-110 from L-type calcium channel dihydropyridine binding site in Wistar rat cortex homogenate at 100 uM after 60 mins by liquid scintillation spectometric analysis relative to control; type: tissue-based
Summary of the method: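 Binding on rat cortex homogenate using (+)-[5-methyl-3H]PN200-110. The read-out is percent of maximal radioligand displacement at 100 μM test compound. Compounds are made up as 10⁻² M DMSO stocks and diluted in buffer. Values are from 3−5 separate experiments done in triplicate.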

[14] = system: Ileum; assay: Relaxant activity in potassium depolarized guinea pig ileum longitudinal smooth muscle assessed as inhibition of calcium-induced contraction at 5x10'-5 M relative to control; type: functional, Cavia porcellus; design: scale not given: the % may be the effect or the level left
[15] = Displacement of [3H]-PN200-110 from voltage-gated calcium channel subunit alpha Cav1.2a (unknown origin) expressed in HEK293 cells after 90 mins by liquid scintillation counting analysis; type: cell-based, Homo sapiens
Summary of the method: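 Intact HEK-293 cells stably transfected with a rabbit Cav1.2a (α1c-a) plasmid are used. They are incubated with 0.5 nM (+)-[5-methyl-3H]PN200-110 plus competitor at 0.001−100 μM, from 10⁻² M DMSO stocks diluted in buffer. IC50 values are given as mean ± SEM.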

[16] = Displacement of [3H]-PN200-110 from L-type calcium channel in Hartley guinea pig ventricular membrane […] after 90 mins; design: species or system Cavia porcellus
[17] = system: Ileum; assay: Relaxant activity in potassium depolarized guinea pig ileum longitudinal smooth muscle assessed as inhibition of calcium-induced contraction at 5x10'-9 M relative to control; type: functional, Cavia porcellus; design: scale not given: the % may be the effect or the level left
Summary of the method: (§3)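 Guinea pig aortic strips and ileum longitudinal smooth muscle were depolarized with 80 mM K⁺. Calcium-induced contraction was measured with cumulative compound addition, and inhibition was expressed as percent change from control (n = 6−7). Differences from control at each concentration were tested by Student's t-test, P < 0.05, and data are mean SEM.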

[18] = Negative inotropic activity in guinea pig left atrium assessed as decrease in developed tension; type: functional, tissue-based; conditions: Cavia porcellus, Cardiac atrium; summary of the method: as §2
[19] = system: Aorta; assay: Relaxant activity in potassium depolarized guinea pig aortic strips assessed as inhibition of calcium-induced contraction at 10^-6 M relative to control; type: functional, Cavia porcellus; design: scale not given: the % may be the effect or the level left; summary of the method: as §3
[20] = Negative inotropic activity in guinea pig left atrium assessed as decrease in developed tension at 10^-5 M relative to control; type: functional, Cavia porcellus, Cardiac atrium; design: scale not given: the % may be the effect or the level left
[21] = Negative chronotropic activity in guinea pig right atrium assessed as decrease in atrial rate at 10^-7 M relative to control; type: functional, Cavia porcellus, Cardiac atrium; design: scale not given: the % may be the effect or the level left
Summary of the method: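 Spontaneously beating isolated guinea pig right atrium. Compounds added cumulatively. The decrease in atrial rate is expressed as percent change from control. At each concentration, the difference from control was tested by Student's t-test, with significance at P<0.05. Data are given as mean SEM.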

[22] = system: Ileum; assay: Relaxant activity in potassium depolarized guinea pig ileum longitudinal smooth muscle assessed as inhibition of calcium-induced contraction at 10^-7 M relative to control; type: functional, Cavia porcellus; design: scale not given: the % may be the effect or the level left
[23] = Negative inotropic activity in guinea pig left atrium assessed as decrease in developed tension at 10^-4 M relative to control; type: functional, Cavia porcellus, Cardiac atrium; design: scale not given: the % may be the effect or the level left
[24] = Negative chronotropic activity in guinea pig right atrium assessed as decrease in atrial rate at 5x10'-6 M relative to control; type: functional, Cavia porcellus, Cardiac atrium; design: scale not given: the % may be the effect or the level left
[25] = Negative inotropic activity in guinea pig right atrium assessed as decrease in developed tension at 10^-5 M relative to control; type: functional, Cavia porcellus, Cardiac atrium; design: scale not given: the % may be the effect or the level left
Summary of the method: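 The read-out is decrease in developed tension of spontaneously beating isolated guinea pig right atrium at 10⁻⁵ M. It is expressed as percent change from control, n = 7−8.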

[26] = Negative chronotropic activity in guinea pig right atrium assessed as decrease in atrial rate at 10^-4 M relative to control; type: functional, Cavia porcellus, Cardiac atrium; design: scale not given: the % may be the effect or the level left
Summary of the method: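 The read-out is decrease in rate of spontaneously beating isolated guinea pig right atrium at 10⁻⁴ M. It is expressed as percent change from control, n = 7−8.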

[27] = system: Ileum; assay: Relaxant activity in potassium depolarized guinea pig ileum longitudinal smooth muscle assessed as inhibition of calcium-induced contraction at 10^-5 M relative to control; type: functional, Cavia porcellus; design: scale not given: the % may be the effect or the level left; summary of the method: as §1
[28] = Negative inotropic activity in guinea pig right atrium assessed as decrease in developed tension; type: functional, tissue-based; conditions: Cavia porcellus, Cardiac atrium
[29] = system: Aorta; assay: Relaxant activity in potassium depolarized guinea pig aortic strips assessed as inhibition of calcium-induced contraction at 10^-5 M relative to control; type: functional, Cavia porcellus; design: scale not given: the % may be the effect or the level left
[30] = system: Ileum; assay: Relaxant activity in potassium depolarized guinea pig ileum longitudinal smooth muscle assessed as inhibition of calcium-induced contraction at 5x10'-7 M relative to control; type: functional, Cavia porcellus; design: scale not given: the % may be the effect or the level left

| Structure (SMILES) | IC50 [1] [nM] | Activity [2] [%] | Activity [3] [%] | Activity [4] [%] | EC50 [5] [nM] | %max [8] [%] | %max [9] [%] | %max [10] [%] | IC50 [11] [nM] | Ki [11] [nM] | IC50 [12] [nM] | Ki [12] [nM] | %max [13] [%] | IC50 [15] [nM] | Ki [15] [nM] | IC50 [16] [nM] | Ki [16] [nM] | EC50 [18] [nM] | Activity [20] [%] | Activity [23] [%] | other results |
| --- | --- | --- | --- | --- | --- | --- | --- | --- | --- | --- | --- | --- | --- | --- | --- | --- | --- | --- | --- | --- | --- |
| COC(=O)C1=C(C)NC(C)=C(C(=O)OC)C1c1c(-c2ccncc2)nc2sc(C)cn12 | 9690 | 93 | 4 | 44 | 7490 | – | – | – | – | – | – | – | – | – | – | – | – | – | – | – | Activity [6]: 97% |
| COC(=O)C1=C(C)NC(C)=C(C(=O)OC)C1c1c(-c2cccnc2)nc2sc(C)cn12 | 16000 | 86 | – | 18 | 12500 | < 50 | < 50 | 52 | 100 | 59 | 22 | 4.8 | 70 | – | – | – | – | – | – | – | Activity [7]: 19%; Activity [14]: 83% |
| COC(=O)C1=C(C)NC(C)=C(C(=O)OC)C1c1ccccc1[N+](=O)[O-] [NIFEDIPINE] | – | – | – | – | 39 | 75 | 80 | 72 | 6.1 | 1.9 | 5.1 | 1.5 | 92 | 86 | 32 | 5.7 | 2 | 260 | 97 | – | Activity [17]: 70%; Activity [19]: 82%; Activity [21]: 85% |
| COC(=O)C1=C(C)NC(C)=C(C(=O)OC)C1c1c(-c2ccsc2)nc2sccn12 | 2.3 | – | 11 | – | 1060 | 65 | 70 | 60 | 1030 | 740 | 240 | 52 | 53 | 490 | 150 | 2050 | 740 | – | – | 47 | Activity [22]: 85%; Activity [24]: 87% |
| COC(=O)C1=C(C)NC(C)=C(C(=O)OC)C1c1c(-c2c(Cl)csc2Cl)nc2sc(C)cn12 | 3230 | – | 31 | – | – | – | – | – | – | – | – | – | – | – | – | – | – | 310 | 60 | – | Activity [25]: 82%; Activity [26]: 22%; Activity [27]: 87%; EC50 [28]: 730 nM |
| COC(=O)C1=C(C)NC(C)=C(C(=O)OC)C1c1c(-c2cccs2)nc2sccn12 | 110 | – | – | – | 1300 | 50 | < 50 | < 50 | – | – | – | – | – | 2150 | 710 | – | – | – | – | 46 | Activity [29]: 23%; Activity [30]: 91%; Activity [24]: 85% |
